According to ChEMBL document CHEMBL2046313, “Discovery and evaluation of a non-Zn chelating, selective matrix metalloproteinase 13 (MMP-13) inhibitor for potential intra-articular treatment of osteoarthritis” (J Med Chem, 2012):

Tests used:
[1] = target: Neutrophil collagenase (Homo sapiens, UniProt P22894); assay: Inhibition of human recombinant MMP8 using MCA-Pro-Leu-Gly-Leu-Dpa-Ala-Arg-NH2.AcOH as substrate preincubated for 10 mins measured by fluorescence analysis
Procedure, shortened: (§1)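 Catalytic domains of recombinant human MMPs were assayed with fluorogenic OmniMMP substrate in 50 mM Tris-HCl pH 7.5, 150 mM NaCl, 5 mM CaCl₂, 0.05% Brij-35. Enzyme was 1–10 nM and substrate 4–10 μM, optimized per assay. Enzyme was preincubated 10 min with varying inhibitor concentrations, and IC50 was calculated from runs done at least in duplicate.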

[2] = target: Stromelysin-1 (Homo sapiens, UniProt P08254); assay: Inhibition of human recombinant MMP3 using MCAArg-Pro-Lys-Pro-Val-Glu-Nva-Trp-Arg-Lys(DNP)-NH2 as substrate preincubated for 10 mins measured by fluorescence analysis
Chain of Stromelysin-1 (P08254 whole entry, the tested form may be a part): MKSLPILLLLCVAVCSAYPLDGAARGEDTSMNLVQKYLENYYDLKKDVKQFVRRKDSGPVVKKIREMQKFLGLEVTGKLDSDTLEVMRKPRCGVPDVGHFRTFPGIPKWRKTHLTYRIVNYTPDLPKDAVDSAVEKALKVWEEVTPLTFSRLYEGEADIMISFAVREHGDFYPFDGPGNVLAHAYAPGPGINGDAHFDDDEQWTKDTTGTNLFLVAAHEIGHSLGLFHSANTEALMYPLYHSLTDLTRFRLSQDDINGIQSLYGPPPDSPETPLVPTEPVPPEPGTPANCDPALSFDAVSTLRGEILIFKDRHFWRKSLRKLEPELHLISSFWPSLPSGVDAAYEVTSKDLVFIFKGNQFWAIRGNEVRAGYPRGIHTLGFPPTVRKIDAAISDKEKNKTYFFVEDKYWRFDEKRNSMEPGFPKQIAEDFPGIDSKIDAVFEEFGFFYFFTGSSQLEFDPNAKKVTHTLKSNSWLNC
Procedure, shortened: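 Catalytic domain of recombinant human MMP-3 was assayed with NFF-3 fluorogenic substrate in 50 mM MES pH 6.0, 10 mM CaCl₂, 0.05% Brij-35. Enzyme was 1–10 nM and substrate 4–10 μM. Enzyme was preincubated 10 min with varying inhibitor concentrations, and IC50 came from at least duplicate runs.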

[3] = Metabolic stability in human microsomes assessed as unmetabolized compound after 60 mins; format: ADME, Microsome; settings: read-out: Stability
[4] = species on record: Rattus norvegicus; assay: Chondroprotective activity in Sprague-Dawley rat cartilage assessed as inhibition of MMP13-mediated C1,C2 release at 0.5 mg/joint, ia measured on day 21 by ELISA; format: functional
Procedure, shortened: (§2)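 Male Sprague-Dawley rats (175−200 g, three per group) received one IA injection of 50 μL PBS holding 10 mg/mL suspension (sonicated, vortexed) into right knee. They were killed at 1, 7, 14 or 21 days, and tibial cartilage was collected. Cartilage was then challenged with 10 μg/mL APMA-activated human MMP-13 for 24 h at 37 °C in Tris pH 7.5. The reaction was stopped with 10 mM EDTA, and released C1,2C was measured by ELISA. Vehicle cartilage incubated with or without MMP-13 defined 100% and 0%.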

[5] = species on record: Rattus norvegicus; assay: Chondroprotective activity in Sprague-Dawley rat cartilage assessed as inhibition of MMP13-mediated C1,C2 release at 0.5 mg/joint, ia measured on day 14 by ELISA; format: functional; procedure, shortened: as §2
[6] = species on record: Rattus norvegicus; assay: Toxicity in Sprague-Dawley rat assessed as impaired use of limbs at 0.5 mg/joint measured on day 56; format: organism-based; settings: in vivo, other
[7] = species on record: Rattus norvegicus; assay: Toxicity in Sprague-Dawley rat assessed as ability to use limbs at 0.5 mg/joint measured on day 56; format: organism-based; settings: in vivo, other
[8] = Metabolic stability in rat microsomes assessed as unmetabolized compound after 60 mins; format: ADME, Microsome; settings: read-out: Stability
[9] = tested on: Plasma; assay: Drug uptake in Sprague-Dawley rat plasma at 1 mg/kg, iv measured after 8 weeks; format: ADME, organism-based; set-up: dose 1 mg/kg, route intravenous; settings: in vivo, 1344 h, BLD = below limit of detection
[10] = target: T1, Interstitial collagenase (Homo sapiens, UniProt P03956); assay: Inhibition of human recombinant MMP1 using MCA-Pro-Leu-Gly-Leu-Dpa-Ala-Arg-NH2.AcOH as substrate preincubated for 10 mins measured by fluorescence analysis; procedure, shortened: as §1
T1 sequence (P03956 whole entry): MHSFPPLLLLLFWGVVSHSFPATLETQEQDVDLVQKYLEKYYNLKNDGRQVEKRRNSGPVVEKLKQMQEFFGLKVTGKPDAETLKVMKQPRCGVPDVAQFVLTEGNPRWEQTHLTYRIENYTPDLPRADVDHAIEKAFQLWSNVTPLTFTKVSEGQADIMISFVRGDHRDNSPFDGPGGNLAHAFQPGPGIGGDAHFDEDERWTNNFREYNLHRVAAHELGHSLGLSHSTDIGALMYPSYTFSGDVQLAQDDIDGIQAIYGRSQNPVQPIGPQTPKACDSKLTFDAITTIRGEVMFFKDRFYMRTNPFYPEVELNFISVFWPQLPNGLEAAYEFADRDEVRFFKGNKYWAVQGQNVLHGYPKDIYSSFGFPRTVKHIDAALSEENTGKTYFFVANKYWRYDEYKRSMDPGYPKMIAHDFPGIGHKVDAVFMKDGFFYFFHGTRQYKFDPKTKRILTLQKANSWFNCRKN

[11] = tested on: Rattus norvegicus; assay: Toxicity in Sprague-Dawley rat assessed as joint irritation at 0.5 mg/kg, ia measured after 3 weeks; format: organism-based; set-up: dose 0.5 mg/kg; settings: in vivo, other, 504 h
[12] = target: T2, Matrilysin (Homo sapiens, UniProt P09237); assay: Inhibition of human recombinant MMP7 using MCA-Pro-Leu-Gly-Leu-Dpa-Ala-Arg-NH2.AcOH as substrate preincubated for 10 mins measured by fluorescence analysis; procedure, shortened: as §1
T2 sequence (P09237 whole entry): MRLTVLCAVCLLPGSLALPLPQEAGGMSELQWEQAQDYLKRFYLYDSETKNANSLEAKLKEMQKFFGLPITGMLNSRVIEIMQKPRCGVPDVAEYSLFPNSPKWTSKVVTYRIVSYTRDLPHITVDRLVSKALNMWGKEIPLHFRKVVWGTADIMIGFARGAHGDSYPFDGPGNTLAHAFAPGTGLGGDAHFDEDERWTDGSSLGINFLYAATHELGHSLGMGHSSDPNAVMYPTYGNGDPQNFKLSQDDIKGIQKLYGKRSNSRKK

[13] = target: Matrix metalloproteinase-9 (Homo sapiens, UniProt P14780); assay: Inhibition of human recombinant MMP9 using MCA-Pro-Leu-Gly-Leu-Dpa-Ala-Arg-NH2.AcOH as substrate preincubated for 10 mins measured by fluorescence analysis; procedure, shortened: as §1
Chain of Matrix metalloproteinase-9 (P14780 whole entry): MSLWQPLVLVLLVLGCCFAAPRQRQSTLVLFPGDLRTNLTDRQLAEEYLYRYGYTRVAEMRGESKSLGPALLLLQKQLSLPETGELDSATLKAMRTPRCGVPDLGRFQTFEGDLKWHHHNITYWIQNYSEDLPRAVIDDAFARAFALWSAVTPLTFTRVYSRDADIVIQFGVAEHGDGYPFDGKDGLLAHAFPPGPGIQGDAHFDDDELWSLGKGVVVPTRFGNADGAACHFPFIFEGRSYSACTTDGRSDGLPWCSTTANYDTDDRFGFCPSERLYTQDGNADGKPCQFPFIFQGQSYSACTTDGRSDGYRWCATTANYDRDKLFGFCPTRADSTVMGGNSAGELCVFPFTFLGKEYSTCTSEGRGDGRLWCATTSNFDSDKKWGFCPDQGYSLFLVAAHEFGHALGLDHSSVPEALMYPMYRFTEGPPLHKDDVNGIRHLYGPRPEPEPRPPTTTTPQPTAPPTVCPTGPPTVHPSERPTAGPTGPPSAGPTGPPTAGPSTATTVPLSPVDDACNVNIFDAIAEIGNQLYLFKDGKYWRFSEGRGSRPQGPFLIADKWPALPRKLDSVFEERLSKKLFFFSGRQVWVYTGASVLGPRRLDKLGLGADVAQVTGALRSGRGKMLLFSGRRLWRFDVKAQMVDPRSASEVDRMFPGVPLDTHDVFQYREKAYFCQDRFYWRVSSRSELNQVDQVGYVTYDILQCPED

[14] = target: Collagenase 3 (Homo sapiens, UniProt P45452); assay: Inhibition of human recombinant MMP13 using MCA-Pro-Cha-Gly-Nva-His-Ala-Dpa-NH2 as substrate preincubated for 10 mins measured by fluorescence analysis
Procedure, shortened: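 Catalytic domain of recombinant human MMP-13 was assayed with fluorogenic substrate in 50 mM Tris-HCl pH 7.5, 150 mM NaCl, 5 mM CaCl₂, 0.05% Brij-35. Enzyme was 1–10 nM and substrate 4–10 μM. It was preincubated 10 min with varying inhibitor concentrations, and IC50 came from at least duplicate runs.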

[15] = species on record: Rattus norvegicus; assay: Chondroprotective activity in Sprague-Dawley rat cartilage assessed as inhibition of MMP13-mediated C1,C2 release at 0.5 mg/joint, ia measured on day 7 by ELISA; format: functional; procedure, shortened: as §2
[16] = target: Matrix metalloproteinase-14 (Homo sapiens, UniProt P50281); assay: Inhibition of human recombinant MMP14 using MCA-Pro-Leu-Gly-Leu-Dpa-Ala-Arg-NH2.AcOH as substrate preincubated for 10 mins measured by fluorescence analysis; procedure, shortened: as §1
[17] = tested on: Rattus norvegicus; assay: Toxicity in Sprague-Dawley rat assessed as adverse effects at 0.5 mg/kg, ia measured after 3 weeks; format: organism-based; set-up: dose 0.5 mg/kg; settings: in vivo, other, 504 h
[18] = Drug uptake in Sprague-Dawley rat cartilage at 0.5 mg/joint measured on day 56; format: ADME, tissue-based, Cartilage tissue; settings: read-out: Drug uptake
[19] = tested on: Plasma; assay: Drug uptake in Sprague-Dawley rat plasma at 100 mg/kg, ip measured after 8 weeks; format: ADME, organism-based; set-up: dose 100 mg/kg, route intraperitoneal; settings: in vivo, 1344 h, BLD = below limit of detection
[20] = target: 72 kDa type IV collagenase (Homo sapiens, UniProt P08253); assay: Inhibition of human recombinant MMP2 using MCA-Pro-Leu-Gly-Leu-Dpa-Ala-Arg-NH2.AcOH as substrate preincubated for 10 mins measured by fluorescence analysis; procedure, shortened: as §1
Chain of 72 kDa type IV collagenase (P08253 whole entry): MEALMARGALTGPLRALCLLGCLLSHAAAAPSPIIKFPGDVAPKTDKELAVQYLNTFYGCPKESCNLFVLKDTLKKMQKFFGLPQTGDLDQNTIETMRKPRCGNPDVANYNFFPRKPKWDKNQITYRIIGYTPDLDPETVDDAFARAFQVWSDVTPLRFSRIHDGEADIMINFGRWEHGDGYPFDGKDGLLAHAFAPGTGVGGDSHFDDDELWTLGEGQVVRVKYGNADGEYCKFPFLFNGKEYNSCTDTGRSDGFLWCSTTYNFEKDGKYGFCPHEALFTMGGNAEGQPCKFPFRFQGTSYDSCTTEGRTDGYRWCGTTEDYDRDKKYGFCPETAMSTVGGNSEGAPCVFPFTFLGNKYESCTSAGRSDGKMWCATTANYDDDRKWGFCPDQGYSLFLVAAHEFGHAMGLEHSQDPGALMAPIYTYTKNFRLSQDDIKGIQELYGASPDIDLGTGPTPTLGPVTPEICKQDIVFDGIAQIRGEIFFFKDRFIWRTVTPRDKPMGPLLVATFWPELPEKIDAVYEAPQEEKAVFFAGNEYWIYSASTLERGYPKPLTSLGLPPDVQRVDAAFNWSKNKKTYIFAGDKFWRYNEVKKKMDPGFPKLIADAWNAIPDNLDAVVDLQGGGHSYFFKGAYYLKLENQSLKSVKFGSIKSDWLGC

[21] = Drug uptake in Sprague-Dawley rat synovial lavage at 0.5 mg/joint measured after 21 days; format: ADME; settings: read-out: Drug uptake
[22] = tested on: Rattus norvegicus; assay: Toxicity in Sprague-Dawley rat assessed as joint irritation at 0.5 mg/kg, ia measured after 48 hrs; format: organism-based; set-up: dose 0.5 mg/kg; settings: in vivo, other
[23] = target: T3, A disintegrin and metalloproteinase with thrombospondin motifs 4 (Homo sapiens, UniProt O75173); assay: Inhibition of human recombinant aggrecanase 1 using aggrecan-IGD as substrate measured after 15 mins by ELISA
T3 sequence (O75173 whole entry): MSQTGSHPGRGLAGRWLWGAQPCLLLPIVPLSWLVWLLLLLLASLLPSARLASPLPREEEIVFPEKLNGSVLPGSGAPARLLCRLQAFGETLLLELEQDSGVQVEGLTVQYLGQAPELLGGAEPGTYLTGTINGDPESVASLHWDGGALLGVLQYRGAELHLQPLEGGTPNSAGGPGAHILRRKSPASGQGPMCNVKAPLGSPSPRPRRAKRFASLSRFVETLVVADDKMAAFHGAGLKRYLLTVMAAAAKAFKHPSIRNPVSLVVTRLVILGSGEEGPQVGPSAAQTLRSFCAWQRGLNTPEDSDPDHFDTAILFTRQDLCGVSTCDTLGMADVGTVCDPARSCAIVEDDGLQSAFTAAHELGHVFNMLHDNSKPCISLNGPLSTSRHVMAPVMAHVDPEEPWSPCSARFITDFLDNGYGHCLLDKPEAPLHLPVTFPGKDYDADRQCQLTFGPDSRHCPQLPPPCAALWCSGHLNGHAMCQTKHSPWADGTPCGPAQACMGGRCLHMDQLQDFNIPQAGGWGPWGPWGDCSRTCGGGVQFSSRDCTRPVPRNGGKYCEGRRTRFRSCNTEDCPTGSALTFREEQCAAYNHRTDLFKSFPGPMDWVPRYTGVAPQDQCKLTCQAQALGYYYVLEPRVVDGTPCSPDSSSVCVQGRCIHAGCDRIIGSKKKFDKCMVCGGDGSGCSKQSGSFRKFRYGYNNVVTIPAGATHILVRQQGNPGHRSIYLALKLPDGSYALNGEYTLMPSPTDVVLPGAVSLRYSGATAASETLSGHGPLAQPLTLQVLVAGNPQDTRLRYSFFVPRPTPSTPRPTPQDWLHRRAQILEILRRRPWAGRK
Procedure, shortened: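 Aggrecanase-1 was run in 50 mM Tris-HCl pH 7.5, 150 mM NaCl, 5 mM CaCl₂, 0.05% Brij-35, with 100 nM recombinant human aggrecan interglobular domain as substrate, for 15 min at 37 °C. The reaction was stopped with EDTA, and ARGSVIL neoepitopes were quantified by ELISA.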

[24] = target: Macrophage metalloelastase (Homo sapiens, UniProt P39900); assay: Inhibition of human recombinant MMP12 using MCA-Pro-Leu-Gly-Leu-Dpa-Ala-Arg-NH2.AcOH as substrate preincubated for 10 mins measured by fluorescence analysis; procedure, shortened: as §1
Chain of Macrophage metalloelastase (P39900 whole entry): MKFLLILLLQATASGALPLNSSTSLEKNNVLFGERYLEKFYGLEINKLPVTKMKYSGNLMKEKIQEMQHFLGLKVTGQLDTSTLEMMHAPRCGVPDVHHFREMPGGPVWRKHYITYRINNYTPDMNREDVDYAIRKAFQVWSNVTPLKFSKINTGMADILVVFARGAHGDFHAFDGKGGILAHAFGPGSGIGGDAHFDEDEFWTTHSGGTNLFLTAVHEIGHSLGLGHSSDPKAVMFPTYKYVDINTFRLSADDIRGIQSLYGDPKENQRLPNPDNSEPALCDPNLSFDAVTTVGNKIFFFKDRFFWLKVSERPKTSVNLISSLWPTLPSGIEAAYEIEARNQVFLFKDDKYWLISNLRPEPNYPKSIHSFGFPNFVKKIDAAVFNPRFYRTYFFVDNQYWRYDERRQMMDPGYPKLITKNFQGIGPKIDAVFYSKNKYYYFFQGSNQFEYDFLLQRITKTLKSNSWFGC

[25] = Drug uptake in Sprague-Dawley rat synovial lavage at 0.5 mg/joint measured on day 56; format: ADME; settings: in vivo, other, BLD = below limit of detection
[26] = tested on: Plasma; assay: Drug uptake in Sprague-Dawley rat plasma at 0.5 mg/joint measured after 8 weeks; format: ADME, cell-free; settings: other, 1344 h, BLD = below limit of detection
[27] = Drug uptake in Sprague-Dawley rat cartilage at 0.5 mg/joint measured after 21 days; format: ADME, tissue-based, Cartilage tissue; settings: read-out: Drug uptake
[28] = tested on: Rattus norvegicus; assay: Toxicity in Sprague-Dawley rat assessed as adverse effects at 0.5 mg/kg, ia measured after 48 hrs; format: organism-based; set-up: dose 0.5 mg/kg; settings: in vivo, other
[29] = tested on: Plasma; assay: Drug uptake in Sprague-Dawley rat plasma at 0.5 mg/kg, ia measured after 8 weeks; format: ADME, organism-based; set-up: dose 0.5 mg/kg; settings: in vivo, other, 1344 h, BLD = below limit of detection
[30] = tested on: Cartilage tissue; assay: Inhibition of collagen degradation in bovine articular cartilage assessed as inhibition of interlukein-1alpha/oncostatin M-induced C1,C2 release measured after 11 days by ELISA; format: functional, tissue-based; settings: Bos taurus
Procedure, shortened: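 Freshly isolated bovine articular cartilage pieces (~3 mm²) were stimulated with 5 ng/mL IL-1α plus 50 ng/mL OSM, with or without compound, for 11 days. Medium was refreshed twice weekly. Collagen degradation products in the conditioned medium were quantified by C1,2C ELISA.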

[31] = target: Disintegrin and metalloproteinase domain-containing protein 17 (Homo sapiens, UniProt P78536); assay: Inhibition of human recombinant TACE using MCA-Pro-Leu-Ala-Gln-Ala-Val-Dpa-Arg-Ser-Ser-Ser-Arg-NH2 as substrate preincubated for 10 mins measured by fluorescence analysis
Chain of Disintegrin and metalloproteinase domain-containing protein 17 (P78536 whole entry, the tested form may be a part): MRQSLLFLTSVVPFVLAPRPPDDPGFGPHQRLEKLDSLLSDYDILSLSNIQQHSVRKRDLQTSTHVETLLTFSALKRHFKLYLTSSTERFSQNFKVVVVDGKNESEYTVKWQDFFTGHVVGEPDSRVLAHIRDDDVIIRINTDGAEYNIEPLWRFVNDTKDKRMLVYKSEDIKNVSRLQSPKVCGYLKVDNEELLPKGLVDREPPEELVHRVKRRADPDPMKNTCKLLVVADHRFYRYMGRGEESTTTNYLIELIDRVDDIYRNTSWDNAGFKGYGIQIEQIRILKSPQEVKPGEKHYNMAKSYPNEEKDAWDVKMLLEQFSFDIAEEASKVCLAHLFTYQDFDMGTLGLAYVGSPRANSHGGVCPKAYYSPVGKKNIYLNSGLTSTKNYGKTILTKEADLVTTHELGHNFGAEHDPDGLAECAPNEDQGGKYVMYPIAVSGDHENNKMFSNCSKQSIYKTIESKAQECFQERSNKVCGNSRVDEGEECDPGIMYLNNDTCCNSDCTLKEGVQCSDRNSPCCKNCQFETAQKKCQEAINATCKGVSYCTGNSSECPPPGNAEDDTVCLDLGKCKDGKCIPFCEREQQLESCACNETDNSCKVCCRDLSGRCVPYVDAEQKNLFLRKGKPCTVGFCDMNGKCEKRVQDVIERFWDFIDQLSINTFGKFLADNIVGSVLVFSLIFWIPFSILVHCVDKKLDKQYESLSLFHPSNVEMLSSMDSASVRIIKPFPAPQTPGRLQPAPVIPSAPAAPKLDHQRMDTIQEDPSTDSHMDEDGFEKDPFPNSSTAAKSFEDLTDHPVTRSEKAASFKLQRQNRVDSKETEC
Procedure, shortened: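 Recombinant human TACE was assayed with its fluorogenic peptide substrate in 25 mM Tris-HCl pH 9, 1.25 μM Zn(OAc)₂, 0.005% Brij-35. Enzyme was 1–10 nM and substrate 4–10 μM. Enzyme was preincubated 10 min with varying inhibitor concentrations, and IC50 came from at least duplicate runs.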

[32] = species on record: Rattus norvegicus; assay: Chondroprotective activity in Sprague-Dawley rat cartilage assessed as inhibition of MMP13-mediated C1,C2 release at 0.5 mg/joint, ia measured after 24 hrs by ELISA; format: functional; procedure, shortened: as §2
[33] = tested on: Plasma; assay: Drug uptake in Sprague-Dawley rat plasma at 100 mg/kg, po measured after 8 weeks; format: ADME, organism-based; set-up: dose 100 mg/kg, route oral; settings: in vivo, 1344 h, BLD = below limit of detection

Chain of Neutrophil collagenase (P22894 whole entry, the tested form may be a part): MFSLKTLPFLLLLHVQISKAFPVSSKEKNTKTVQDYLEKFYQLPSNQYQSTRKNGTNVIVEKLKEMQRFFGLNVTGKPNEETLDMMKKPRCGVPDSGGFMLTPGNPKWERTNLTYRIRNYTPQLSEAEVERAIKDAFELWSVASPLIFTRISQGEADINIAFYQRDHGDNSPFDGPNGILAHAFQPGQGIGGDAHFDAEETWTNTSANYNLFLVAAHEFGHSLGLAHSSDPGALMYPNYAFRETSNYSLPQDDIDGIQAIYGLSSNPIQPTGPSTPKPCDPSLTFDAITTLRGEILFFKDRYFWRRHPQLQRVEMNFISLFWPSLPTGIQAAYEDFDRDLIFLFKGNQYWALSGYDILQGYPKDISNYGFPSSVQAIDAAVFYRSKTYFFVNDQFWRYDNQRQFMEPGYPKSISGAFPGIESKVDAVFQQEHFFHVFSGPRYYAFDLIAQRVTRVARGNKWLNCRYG

Cc1c(C(=O)O)ccc2c1CC[C@@H]2NC(=O)c1cc(C(=O)NCc2ccc3c(c2)NC(=O)CO3)nc2ccnn12
IC50 [1]: 3.2 µM
IC50 [2]: 8.2 µM
remaining at 1 h [3]: 96%
inhibition (INH) [4]: 100%
inhibition (INH) [5]: 100%
Activity [6]: Non-toxic
Activity [7]: Non-toxic
remaining at 1 h [8]: 95%
Cp [9]: BLD
IC50 [10]: > 20 µM
Activity [11]: Non-toxic
IC50 [12]: > 20 µM
IC50 [13]: > 20 µM
IC50 [14]: 0.03 nM
inhibition (INH) [15]: 100%
IC50 [16]: > 20 µM
Activity [17]: Non-toxic
concentration at 56 days [18]: ≥ 2 µM
Cp [19]: BLD
IC50 [20]: > 20 µM
concentration at 504 h [21]: 0.3 µM
Activity [22]: Non-toxic
IC50 [23]: 2.4 µM
IC50 [24]: 0.655 µM
Drug uptake [25]: BLD
Cp [26]: BLD
concentration at 504 h [27]: 4.09 µM
Activity [28]: Non-toxic
Cp [29]: BLD
inhibition [30]: Dose-dependent effect
IC50 ([30]; 264 h): 0.02 µM
IC50 [31]: > 20 µM
inhibition (INH) [32]: 100%
Cp [33]: BLD
